Drawing on ChEMBL document CHEMBL1137631, “Artemisinin-resistant mutants of Toxoplasma gondii have altered calcium homeostasis” (Antimicrob Agents Chemother, 2007), this text covers EC50, Activity and EC90 for seven compounds.

pEC50: −log10 of the molar value. Activity calls are given as the source filed them. The calls are words filed in the database; no cut-off is given here.

Common to all, as to format: functional, organism-based
The subject of experiment [1] is Toxoplasma gondii. The experiment is described as follows: Antiparasitic activity against artemisinin-resistant Toxoplasma gondii KN200-6 infected in HFF cells after 72 hrs by beta-galactosidase reporter gene assay. Conditions: for EC50: hff; for pEC50: read-out: EC50. In outline:
(§1)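 Tachyzoites inoculated into HFF monolayers, quadruplicate wells per sample; compounds 10 nM to 100 μM for 3 days at 37°C. Monolayers lysed 10 min at 50°C (HEPES pH 8.0, Triton X-100, DTT), then phosphate buffer pH 7.3 added, chlorophenol red-β-D-galactopyranoside substrate, A570 read.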

Experiment [2] relates to Toxoplasma gondii. The experiment in a line: Antiparasitic activity against artemisinin-resistant Toxoplasma gondii KN200-1 infected in HFF cells after 72 hrs by beta-galactosidase reporter gene assay. The note with it: for EC50: hff; for pEC50: read-out: EC50. In outline:
as §1

The test system of experiment [3] is Toxoplasma gondii. The experiment in a line: Antiparasitic activity against artemisinin-resistant Toxoplasma gondii STL500-10A infected in HFF cells after 72 hrs by beta-galactosidase reporter gene assay. The note with it: for EC50: hff; for pEC50: read-out: EC50. The essentials:
as §1

The test system of experiment [4] is Toxoplasma gondii. The experiment is described as follows: Increase in intracellular calcium level in artemisinin-resistant Toxoplasma gondii KN200-1 at 20 uM by fura-2-AM dye based fluorimetric method. In outline:
(§2)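 Freshly harvested tachyzoites loaded with 5.2 μM fura-2-AM in HEPES-buffered saline pH 7.4 plus 1.5% sucrose, 30 min at 26°C, washed; 2×10^7 cells/ml, room temperature, no extracellular calcium (1 mM EGTA). Excitation 340/380 nm, emission 510 nm; [Ca2+]i calibrated with Ca2+-EGTA buffers after background subtraction; three independent experiments.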

Experiment [5] deals with Toxoplasma gondii. The experiment is described as follows: Induction of […] MIC2 protein secretion in artemisinin-resistant Toxoplasma gondii A2.
Experiment [6] relates to Toxoplasma gondii. The experiment is described as follows: Increase in intracellular calcium level in artemisinin-resistant Toxoplasma gondii STL500-10A at 20 uM by fura-2-AM dye based fluorimetric method. In outline: as §2
The test system of experiment [7] is Toxoplasma gondii. The experiment in a line: Antiparasitic activity against Toxoplasma gondii ATCC 50839 infected in HFF cells after 72 hrs by beta-galactosidase reporter gene assay. Conditions: for pEC50: read-out: EC50. The essentials: as §1
The subject of experiment [8] is Toxoplasma gondii. The experiment in a line: Increase in intracellular calcium level in artemisinin-resistant Toxoplasma gondii KN200-6 at 20 uM by fura-2-AM dye based fluorimetric method. In outline: as §2
Experiment [9] deals with Toxoplasma gondii. The experiment is described as follows: Increase in intracellular calcium level in Toxoplasma gondii ATCC 50839 at 20 uM by fura-2-AM dye based fluorimetric method. The essentials:
as §2

Experiment [10] deals with Toxoplasma gondii. The experiment is described as follows: Increase in intracellular calcium level in artemisinin-resistant Toxoplasma gondii STL500-10A at 1 uM by fura-2-AM dye based fluorimetric method in presence of extracellular calcium. The essentials:
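Freshly harvested tachyzoites loaded with 5.2 μM fura-2-AM in HEPES-buffered saline pH 7.4 plus 1.5% sucrose, 30 min at 26°C, washed; 2×10^7 cells/ml, room temperature, 1 mM extracellular CaCl2. 340/380 nm excitation ratio, 510 nm emission; [Ca2+]i calibrated with Ca2+-EGTA buffers; three independent experiments.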

Experiment [11] concerns Toxoplasma gondii. The experiment is described as follows: Increase in intracellular calcium level in artemisinin-resistant Toxoplasma gondii STL500-10A at 1 uM by fura-2-AM dye based fluorimetric method. In outline:
as §2

Experiment [12] deals with Toxoplasma gondii. The experiment in a line: Induction of […] MIC2 protein secretion in Toxoplasma gondii ATCC 50839 at 10 uM treated for 10 mins by Western blot. The essentials: (§3)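 Freshly egressed parasites in DMEM/HEPES with 3% FBS, treated 10 min at 18°C (1% ethanol vehicle), then 2 min at 37°C to secrete, chilled, centrifuged at 400 × g. Supernatant and pellet resolved by 15% SDS-PAGE, Western blotted with rabbit anti-MIC2 (1:10,000) and anti-β-galactosidase (1:300) antibodies.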

Experiment [13] relates to Toxoplasma gondii. The experiment is described as follows: Increase in intracellular calcium level in artemisinin-resistant Toxoplasma gondii KN200-6 at 1 uM by fura-2-AM dye based fluorimetric method. The essentials: as §2
For experiment [14], the system named is Toxoplasma gondii. The experiment in a line: Increase in intracellular calcium level in Toxoplasma gondii ATCC 50839 at 1 uM by fura-2-AM dye based fluorimetric method. The essentials:
as §2

Experiment [15] deals with Toxoplasma gondii. The experiment is described as follows: Increase in intracellular calcium level in artemisinin-resistant Toxoplasma gondii KN200-1 at 1 uM by fura-2-AM dye based fluorimetric method. In outline:
as §2

The test system of experiment [16] is Toxoplasma gondii. The experiment is described as follows: Induction of […] MIC2 protein secretion in artemisinin-resistant Toxoplasma gondii STL500-10A at 10 uM treated for 10 mins by Western blot. The essentials: as §3
The test system of experiment [17] is Toxoplasma gondii. The experiment is described as follows: Induction of […] MIC2 protein secretion in artemisinin-resistant Toxoplasma gondii KN200-1 at 10 uM treated for 10 mins by Western blot. In outline:
as §3

Experiment [18] has as its system Toxoplasma gondii. The experiment is described as follows: Induction of […] MIC2 protein secretion in artemisinin-resistant Toxoplasma gondii KN200-6 at 10 uM treated for 10 mins by Western blot. The essentials:
as §3

The mark [19] stands for this setting: Toxoplasma gondii, KN200-6, HFF, 72 h.
Where [20] appears, read: Toxoplasma gondii, KN200-1, HFF, 72 h.
[21] abbreviates: Toxoplasma gondii, STL500-10A, HFF, 72 h.
Where [22] appears, read: Toxoplasma gondii, ATCC 50839, HFF, 72 h.

`C[C@@H]1CC[C@H]2[C@H](C)CO[C@@H]3O[C@@]4(C)CC[C@@H]1[C@]32OO4` [9-EPI-10-DEOXOARTEMISININ]: the EC50 entry with Toxoplasma gondii [1], in the experiment with Toxoplasma gondii [2] and in the experiment with Toxoplasma gondii [3] was “Active” in each case.

With `C[C@@H]1CC[C@H]2[C@@H](C)C(=O)O[C@@H]3O[C@@]4(C)CC[C@@H]1[C@]32OO4` [ARTEMISININ], the outcome in the experiment on Toxoplasma gondii [4], in the experiment on Toxoplasma gondii [6], in the experiment on Toxoplasma gondii [8] and with Toxoplasma gondii [9] was Active. Besides, the outcome in the experiment with Toxoplasma gondii [5] was inactive. For the same compound, the EC90 with Toxoplasma gondii [1] (setting [19]) is 8550 nM; in the experiment on Toxoplasma gondii [2] (setting [20]), 6850 nM; in the experiment with Toxoplasma gondii [3] (setting [21]), 4770 nM; in the experiment with Toxoplasma gondii [7] (setting [22]), 1240 nM. The negative logarithm of the EC50 (pEC50) in the experiment on Toxoplasma gondii [1] (setting [19]) is 5.82; in the experiment on Toxoplasma gondii [2] (setting [20]) it was 5.76; with Toxoplasma gondii [3] (setting [21]), 5.74; in the experiment with Toxoplasma gondii [7] (setting [22]), 6.10.

Regarding `C[C@@H]1CC[C@H]2[C@@H](C)C(=O)O[C@@H]3O[C@@]4(C)CC[C@@H]1[C@]32O4` [DEOXYARTEMISININ], the EC50 result with Toxoplasma gondii [1], with Toxoplasma gondii [2], in the experiment with Toxoplasma gondii [3] and in the experiment with Toxoplasma gondii [7] (hff) was “Not Active” throughout.

As to `C/C=C(/C)C(=O)O[C@H]1C(C)=C2[C@H]([C@@H]1OC(=O)CCCCCCC)[C@@](C)(OC(C)=O)C[C@H](OC(=O)CCC)[C@@]1(O)[C@H]2OC(=O)[C@@]1(C)O`, the result with Toxoplasma gondii [10], in the experiment on Toxoplasma gondii [5], with Toxoplasma gondii [11], in the experiment on Toxoplasma gondii [12], in the experiment with Toxoplasma gondii [13] and in the experiment with Toxoplasma gondii [14] was Active. The result in the experiment with Toxoplasma gondii [15], in the experiment with Toxoplasma gondii [16], in the experiment with Toxoplasma gondii [17] and in the experiment on Toxoplasma gondii [18] was Active.

Turning to `O=c1[nH]c(=O)n([C@H]2C[C@H](O)[C@@H](CO)O2)cc1F` [FLOXURIDINE], the pEC50 in the experiment on Toxoplasma gondii [1] (setting [19]) was 5.92; in the experiment on Toxoplasma gondii [2] (setting [20]), 5.95; in the experiment with Toxoplasma gondii [3] (setting [21]) it was 6.02; in the experiment on Toxoplasma gondii [7] (setting [22]) it was 6.04.

Regarding `C[C@H]1[C@H](N2CCS(=O)(=O)CC2)O[C@@H]2O[C@@]3(C)CC[C@H]4[C@H](C)CC[C@@H]1[C@@]24OO3` [ARTEMIFONE], in the experiment with Toxoplasma gondii [7] (setting [22]), the pEC50 is 7.52.

For the compound `CCc1nc(N)nc(N)c1-c1ccc(Cl)cc1` [PYRIMETHAMINE], the pEC50 with Toxoplasma gondii [1] (setting [19]) is 6.57; with Toxoplasma gondii [2] (setting [20]), 6.54; with Toxoplasma gondii [3] (setting [21]), 6.62; with Toxoplasma gondii [7] (setting [22]), 6.68.
